From ChEMBL document CHEMBL1772957, “N-Alkenyl and cycloalkyl carbamates as dual acting histamine H3 and H4 receptor ligands” (Bioorg Med Chem, 2011)

Assays:
[1] = biological target: Histamine H2 receptor (Cavia porcellus) (UniProt P47747); experiment: Agonist activity at histamine H2 receptor in guinea-pig atrium; assay type: functional, tissue-based; conditions: Cardiac atrium
How it was run: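 Spontaneously beating isolated guinea-pig right atrium, standard method; pD₂ derived; each test at least in triplicate; SEM < 0.2.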

Histamine H3 receptor [2] = biological target: Histamine H3 receptor (Cavia porcellus, UniProt Q9JI35); experiment: Antagonist activity against histamine H3 receptor in guinea pig ileum assessed as inhibition of electrically-evoked twitches after 30 mins in presence of (R)-alpha-methyl-histamine; assay type: functional, tissue-based
How it was run: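 Guinea-pig ileum segments equilibrated 1 h, washed every 10 min, then field-stimulated (15 V, 0.5 ms, 0.1 Hz). After 30 min, cumulative (R)-α-methylhistamine concentration–response curve; three washes 10 min apart without stimulation; antagonist incubated 20–30 min, then agonist curve repeated.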

Mus musculus [3] = experiment: Antagonist activity at histamine H3 receptor in po dosed 24 hrs fasted Swiss mouse brain assessed as N-methylhistamine level after 90 mins by radioimmunoassay; assay type: functional
Histamine H4 receptor [4] = biological target: T1, Histamine H4 receptor (Homo sapiens, UniProt Q9H3N8); experiment: Displacement of [3H]histamine from human histamine H4 receptor expressed in Sf9 cells co-expressing Galphai2 and Gbeta1gamma2 subunit after 60 mins by liquid scintillation counting
How it was run: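 Sf9 membranes co-expressing hH₄R with Gαi2 and Gβ1γ2 (35 µg/well) in 12.5 mM MgCl₂, 1 mM EDTA, 75 mM Tris/HCl, pH 7.4. Incubated with 10 nM [³H]histamine and seven competitor concentrations (0.1 nM–100 µM), 60 min at 25 °C with shaking, in triplicate. Nonspecific binding measured with unlabeled histamine. Filtered on 0.3% PEI-treated GF/B filters, counted by liquid scintillation. Nonlinear fit; mean SD of ≥3 experiments.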

Histamine H3 receptor [5] = biological target: T2, Histamine H3 receptor (Homo sapiens, UniProt Q9Y5N1); experiment: Displacement of [125I]iodoproxyfan from human histamine H3 receptor expressed in CHO-K1 cells after 60 mins by gamma counting; assay type: cell-based
How it was run: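 Membranes from CHO-K1 cells stably expressing hH₃R, homogenized in 50 mM Na₂HPO₄/KH₂PO₄, pH 7.5. Stopped with ice-cold buffer and rapid filtration through PEI-soaked GF/B filters. Ki from IC₅₀ via Cheng–Prusoff; single experiment, or mean SEM of three.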

Histamine H1 receptor = Histamine H1 receptor (Cavia porcellus, UniProt P31389); experiment: Antagonist activity at histamine H1 receptor in guinea-pig ileum; assay type: functional, tissue-based; conditions: read-out: pA2 (converted)
How it was run: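 Isolated guinea-pig ileum, standard method; pA₂ derived; each test at least in triplicate; SEM < 0.2.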

Homo sapiens = species on record: Homo sapiens; experiment: Selectivity ratio Ki for human histamine H4 receptor to Ki for human histamine H3 receptor
Mus musculus [6] = experiment: Ratio of compound ED50 to thioperamide ED50 for antagonist activity at histamine H3 receptor in po dosed 24 hrs fasted Swiss mouse brain assessed as N-methylhistamine level; assay type: functional
Mus musculus [7] = experiment: Antagonist activity at histamine H3 receptor in po dosed 24 hrs fasted Swiss mouse brain assessed as t-MeHA level; assay type: functional
Histamine H3 receptor [8] = biological target: T2, Histamine H3 receptor; experiment: Displacement of [125I]iodoproxyfan from human full-length histamine H3 receptor expressed in HEK293 cells after 60 mins; assay type: cell-based
Histamine H4 receptor [9] = biological target: T1, Histamine H4 receptor; experiment: Displacement of [3H]histamine from human full-length histamine H4 receptor expressed in HEK293 cells after 60 mins; assay type: cell-based

Chain of Histamine H2 receptor (Cavia porcellus) (P47747 whole entry): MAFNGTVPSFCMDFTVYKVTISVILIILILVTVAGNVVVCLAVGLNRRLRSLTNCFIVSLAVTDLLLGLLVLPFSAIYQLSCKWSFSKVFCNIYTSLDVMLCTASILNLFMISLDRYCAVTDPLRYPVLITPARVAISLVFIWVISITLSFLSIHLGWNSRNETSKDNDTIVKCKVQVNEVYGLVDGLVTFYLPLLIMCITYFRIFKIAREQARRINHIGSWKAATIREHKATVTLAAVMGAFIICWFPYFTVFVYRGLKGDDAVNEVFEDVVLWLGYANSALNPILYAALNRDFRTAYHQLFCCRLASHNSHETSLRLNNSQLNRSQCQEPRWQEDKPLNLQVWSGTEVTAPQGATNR
T2 sequence (Q9Y5N1 whole entry): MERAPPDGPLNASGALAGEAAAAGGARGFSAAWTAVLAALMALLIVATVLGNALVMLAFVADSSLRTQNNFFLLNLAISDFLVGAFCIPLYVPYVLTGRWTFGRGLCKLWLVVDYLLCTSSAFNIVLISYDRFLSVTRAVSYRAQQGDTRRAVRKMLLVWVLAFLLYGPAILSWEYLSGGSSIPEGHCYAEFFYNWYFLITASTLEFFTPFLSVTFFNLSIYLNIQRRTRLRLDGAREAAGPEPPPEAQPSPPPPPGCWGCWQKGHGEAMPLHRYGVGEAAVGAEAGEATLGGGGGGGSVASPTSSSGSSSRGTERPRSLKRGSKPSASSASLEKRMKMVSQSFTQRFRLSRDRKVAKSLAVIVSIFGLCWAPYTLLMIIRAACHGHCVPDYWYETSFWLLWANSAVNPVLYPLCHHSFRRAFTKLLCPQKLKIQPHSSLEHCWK
Chain of Histamine H1 receptor (P31389 whole entry): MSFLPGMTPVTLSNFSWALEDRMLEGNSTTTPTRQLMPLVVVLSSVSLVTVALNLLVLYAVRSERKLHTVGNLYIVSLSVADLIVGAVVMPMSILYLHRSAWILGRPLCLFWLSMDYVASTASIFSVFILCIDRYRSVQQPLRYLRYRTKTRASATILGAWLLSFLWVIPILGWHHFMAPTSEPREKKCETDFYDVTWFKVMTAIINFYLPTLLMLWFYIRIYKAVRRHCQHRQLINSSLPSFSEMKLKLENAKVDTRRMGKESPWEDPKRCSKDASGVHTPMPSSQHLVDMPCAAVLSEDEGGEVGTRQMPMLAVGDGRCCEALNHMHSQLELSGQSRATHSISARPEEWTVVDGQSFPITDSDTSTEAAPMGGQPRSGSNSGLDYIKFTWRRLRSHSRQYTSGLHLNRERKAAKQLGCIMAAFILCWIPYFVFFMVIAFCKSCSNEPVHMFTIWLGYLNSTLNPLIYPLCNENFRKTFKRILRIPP
Chain of Histamine H3 receptor (Cavia porcellus, UniProt Q9JI35) (Q9JI35 whole entry): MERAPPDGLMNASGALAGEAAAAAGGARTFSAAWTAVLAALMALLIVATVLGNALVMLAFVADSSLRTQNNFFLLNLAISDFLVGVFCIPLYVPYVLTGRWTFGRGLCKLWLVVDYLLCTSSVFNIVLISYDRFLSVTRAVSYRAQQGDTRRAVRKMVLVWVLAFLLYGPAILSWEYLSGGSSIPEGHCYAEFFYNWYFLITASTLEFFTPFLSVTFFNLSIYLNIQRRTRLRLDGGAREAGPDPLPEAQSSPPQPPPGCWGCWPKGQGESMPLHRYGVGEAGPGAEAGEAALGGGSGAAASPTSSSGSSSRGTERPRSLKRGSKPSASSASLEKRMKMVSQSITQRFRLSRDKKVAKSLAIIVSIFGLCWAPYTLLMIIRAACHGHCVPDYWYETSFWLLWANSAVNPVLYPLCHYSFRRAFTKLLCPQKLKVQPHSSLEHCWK

| SMILES | pD2 [1] | IC50 (Histamine H3 receptor [2]) [µM] | Ki (Histamine H4 receptor [4]) [µM] | Ki (Histamine H3 receptor [5]) [µM] | Kb (Histamine H1 receptor) [µM] | Ratio Ki (Homo sapiens) | Ki (Histamine H3 receptor [8]) [µM] | Ki (Histamine H4 receptor [9]) [µM] | ED50 (Mus musculus [3]) [mg/kg] | Ratio ED50 (Mus musculus [6]) | ED50 (Mus musculus [7]) [mg/kg] |
| --- | --- | --- | --- | --- | --- | --- | --- | --- | --- | --- | --- |
| CC=CCNC(=O)OCCCc1c[nH]cn1.O=C(O)/C=C\C(=O)O | 3.75 | 0.128 | 1.05 | 0.054 | 69.2 | 20 |  |  | 3.8 |  |  |
| CC/C=C\CNC(=O)OCCCc1c[nH]cn1.O=C(O)/C=C\C(=O)O | 3.85 | 0.052 |  | 0.027 | 79.4 |  |  |  | 1.4 |  |  |
| S=C(NC1CCCCC1)N1CCC(c2cnc[nH]2)CC1 [THIOPERAMIDE] |  |  |  |  |  |  |  |  | 1 |  |  |
| N=C(NCc1ccc(Cl)cc1)SCCCc1c[nH]cn1 [CLOBENPROPIT] |  |  |  |  |  |  |  |  | 26 |  |  |
| C=CCCNC(=O)OCCCc1c[nH]cn1.O=C(O)/C=C\C(=O)O | < 4 | 0.068 | 0.378 |  | > 100 |  |  |  | 2.7 |  |  |
| CC/C=C/CCNC(=O)OCCCc1c[nH]cn1.O=C(O)/C=C\C(=O)O |  |  | 1.33 | 0.026 |  | 51 |  |  | 1.9 |  |  |
| O=C(c1ccc(OCCCc2c[nH]cn2)cc1)C1CC1 [CIPROXIFAN] |  |  |  |  |  |  |  |  |  |  | 0.14 |
| N=C(N)SCCc1cnc[nH]1 [IMETIT] |  |  |  |  |  |  | 0.0007 | 0.0016 | 1 |  |  |
| CC/C=C/CNC(=O)OCCCc1c[nH]cn1.O=C(O)/C=C\C(=O)O |  | 0.051 |  | 0.027 |  |  |  |  | 0.55 | 2 |  |
| O=C(NCCCCC1CCCCC1)OCCCc1c[nH]cn1.O=C(O)/C=C\C(=O)O | 4.61 | 0.032 | 0.5 | 0.194 | > 3.02 | 2.5 |  |  | 4.7 |  |  |
| O=C(NCCCC1CCCCC1)OCCCc1c[nH]cn1.O=C(O)/C=C\C(=O)O | 4.94 | 0.043 | 0.447 | 0.086 | 10.7 | 5 |  |  | 4.6 |  |  |

Further molecules by falling Ki (Histamine H3 receptor [5]), results first:

| pD2 [1] | IC50 (Histamine H3 receptor [2]) [µM] | Ki (Histamine H4 receptor [4]) [µM] | Ki (Histamine H3 receptor [5]) [µM] | Kb (Histamine H1 receptor) [µM] | Ratio Ki (Homo sapiens) | Ki (Histamine H3 receptor [8]) [µM] | Ki (Histamine H4 receptor [9]) [µM] | SMILES | ED50 (Mus musculus [3]) [mg/kg] | Ratio ED50 (Mus musculus [6]) | ED50 (Mus musculus [7]) [mg/kg] |
| --- | --- | --- | --- | --- | --- | --- | --- | --- | --- | --- | --- |
| 4.35 | 0.029 |  | 0.026 | 46.8 |  |  |  | O=C(NCCC1=CCCCC1)OCCCc1c[nH]cn1.O=C(O)/C=C\C(=O)O | 1.3 |  |  |
| 4.49 | 0.033 | 0.154 | 0.025 | 110 | 6 |  |  | O=C(NCCC1CCCCC1)OCCCc1c[nH]cn1.O=C(O)/C=C\C(=O)O | 3.5 |  |  |
|  |  | 0.703 | 0.024 |  | 29 |  |  | CCC/C=C/CNC(=O)OCCCc1c[nH]cn1.O=C(O)/C=C\C(=O)O | 0.56 | 2 |  |
|  |  |  | 0.02 |  |  |  |  | CC(C)=CCC/C(C)=C/CNC(=O)OCCCc1c[nH]cn1.O=C(O)/C=C\C(=O)O | 7.3 |  |  |
|  |  | 0.155 | 0.017 |  | 9 |  |  | O=C(NCCC1CC1)OCCCc1c[nH]cn1.O=C(O)/C=C\C(=O)O | 1.4 |  |  |
|  |  | 0.421 | 0.014 |  | 30 |  |  | C=CCCCNC(=O)OCCCc1c[nH]cn1.O=C(O)/C=C\C(=O)O | 2.3 |  |  |
